Experimental data from different studies.
Compare with care: the assays were run in different laboratories.
Target: Mitogen-activated protein kinase 14 (MAPK14, Homo sapiens, UniProt Q16539)

SMILES | observed | technique | concentration | remaining binding
CS(=O)(=O)c1cc(C2(NC(=O)c3cncc4c3cnn4-c3ccc(F)cc3)CC2)ccn1 | cell-free assay | competition with immobilised ligand | 1 µM | 100%
O=C(c1ccc(Nc2ncc(Cl)c(-c3ccc(Cl)s3)n2)cc1)N1CCC(N2CCCC2)CC1 | binding | competition with immobilised ligand | 1 µM | 91%
CNC(=O)[C@@H]1CC[C@@H](n2c(-c3ccc4cnccc4c3)nc3ccc(C(=O)NCc4cccc(C(N)=O)c4)cc32)C1 | binding | competition with immobilised ligand | 1 µM | 99%
CC(C)(C)c1ccc(-c2nc(CBr)nn2-c2cccc(O)c2)cc1 | cell-free assay | competition with immobilised ligand | 10 µM | 100%
O=C1CCc2cc(Nc3cc(OC4CCOCC4)c([N+](=O)[O-])cc3Cl)ccc2N1 | cell-free assay | competition with immobilised ligand | 1 µM | 100%
COC(=O)Nc1nc2ccc(C(=O)c3ccccc3)cc2[nH]1 | cell-free assay | competition with immobilised ligand | 10 µM | 17%
O=C(NCCCN1CCOCC1)c1ccc(Nc2nccc(-c3cc4ccccc4s3)n2)cc1 | binding | competition with immobilised ligand | 1 µM | 96%
FC(F)(F)Oc1cccc(-c2cnc3ccc(-c4ccncc4)nn23)c1 | cell-free assay | competition with immobilised ligand | 5 µM | 94%
Nc1ncc2c(n1)-c1c([nH]c3ccc(C#CC4CC4)cc13)CCCC2 | binding | competition with immobilised ligand | 1 µM | 98%
CN(CCCC(F)(F)F)c1nccc(-c2cnn3ncccc23)n1 | binding |  | 1 µM | 100%
Cc1c[nH]c2nccc(Oc3c(F)cc(Nc4cc(Cl)nc(N)n4)cc3F)c12 | cell-free assay | competition with immobilised ligand | 0.1 µM | 100%
Cc1cnn2ncc(-c3ccnc(N(C)C)n3)c2c1 | binding |  | 1 µM | 100%
CNC(=O)c1ccc(Nc2ncc(C(F)(F)F)c(NCc3nccnc3N(C)S(C)(=O)=O)n2)cc1 | cell-free assay | competition with immobilised ligand | 0.1 µM | 100%
N[C@H]1CCN(c2nccc(-c3cnn4ncccc34)n2)C1 | binding |  | 1 µM | 100%
COc1cc(-c2cn(C3CCc4ccccc4N(CC(F)(F)F)C3=O)nn2)ccc1-n1ccc(C)n1 (centres unmarked) | cell-free assay | competition with immobilised ligand | 1 µM | 94%
F[C@@H]1CCN(c2nccc(-c3cnn4ncccc34)n2)C1 | binding |  | 1 µM | 100%
COc1ncc2cc3ccccc3nc2c1C#N | cell-free assay | competition with immobilised ligand | 5 µM | 100%
